Compound activity deposited in PubChem BioAssay by The Scripps Research Institute Molecular Screening Center.
An excerpt weighted towards active compounds, which were near 0.58% of everything screened.
TRPML3 agonist – activates the human TRPML3 channel; Q8TDD5; HEK293 TRPML3-YFP, Fluo-8 calcium fluorescence; 100% = the carbachol control signal; activation, % at 3 µM; 220,000 compounds, 0.29% hits;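 active = activation above its plate's cutoff, the mean activation of the plate's test wells plus 3 SD, cut at about 12% in these data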;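 note: 0% = DMSO only wells and 100% = carbachol wells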
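Material: TRPML3-YFP stable HEK293 cells | Dosing: One concentration, 3 µM nominal, 0.3% DMSO | Timing: 125 s total fluorescence read per well | Technique: Fluo-8 calcium dye fluorescence, ex 470-495, em 515-575 nm | Measure: Percent activation from peak-to-basal fluorescence ratio, scaled between DMSO and carbachol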
V1aR counter – counter-screen for oxytocin receptor agonists: human V1a receptor agonists | P37288 | activation, % at 3 µM | 320,000 compounds, 0.25% hits | CHO-V1R cells, Fluo-8 calcium fluorescence, agonist mode; 0% DMSO, 100% 3 nM vasopressin;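 active = activation above the mean activation of all tested compounds plus 3 SD, per screening run, cut at about 20% in these data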;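 note: signal is peak over basal fluorescence ratio across a 100 second FLIPR read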
Target sequence (P37288 whole entry, looked up): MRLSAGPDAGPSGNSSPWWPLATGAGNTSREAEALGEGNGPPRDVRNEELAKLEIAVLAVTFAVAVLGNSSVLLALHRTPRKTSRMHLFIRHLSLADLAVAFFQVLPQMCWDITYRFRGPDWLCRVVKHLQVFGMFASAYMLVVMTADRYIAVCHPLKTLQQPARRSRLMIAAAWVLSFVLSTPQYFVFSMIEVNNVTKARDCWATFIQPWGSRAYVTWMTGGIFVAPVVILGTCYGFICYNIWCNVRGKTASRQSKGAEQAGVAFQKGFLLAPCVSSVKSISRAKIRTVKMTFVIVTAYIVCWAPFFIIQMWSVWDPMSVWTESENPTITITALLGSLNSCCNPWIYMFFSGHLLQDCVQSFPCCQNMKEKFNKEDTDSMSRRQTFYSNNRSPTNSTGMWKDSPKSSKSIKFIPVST
TRPN1 ag – agonists of zebrafish TRPN1 channel | HEK293 zebrafish TRPN1-YFP, Fluo-8 calcium fluorescence; 100% = response to 87 µM carbachol | activation, % at 3 µM | 220,000 compounds, 0.18% hits;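 active = activation above its plate's cutoff, the mean activation of test wells on that plate plus 3 SD, cut at about 19% in these data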;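 note: 0% = DMSO alone and 100% = 87 µM carbachol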
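Material – zebrafish TRPN1-YFP in HEK293 cells · Doses – 3 µM single point · Schedule – dye 1 h 37 °C plus 30 min RT · Signal – Fluo-8 calcium fluorescence, excitation 470-495 nm, emission 515-575 nm · Read-out – % activation versus carbachol response · Control set – carbachol high, DMSO low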
OXTR potentiate – potentiators of human oxytocin receptor | P30559 | 320,000 compounds, 0.061% hits | activation, % at 3 µM | CHO-OTR cells, Fluo-8 calcium fluorescence, potentiator mode; 0% = oxytocin EC15, 100% = EC100;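 active = activation above that plate's cutoff, the mean activation of tested compounds plus 3 SD, cut at about 6.6% in these data, passing the limit was not always enough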;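 note: 100% uses oxytocin at 75 nM as the full agonist control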
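System: human OTR in CHO cells; Also added: sub-maximal oxytocin, roughly EC15; Timing: compound 6 min at room temperature before oxytocin, 100 s read; Technique: Fluo-8 intracellular calcium fluorescence, ex 470-495, em 515-575 nm; Controls: oxytocin EC15 low and EC100 high; Replication: singlicate.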
OXTR agonist – agonists of human oxytocin receptor; P30559; 320,000 compounds, 0.32% hits; CHO-OTR cells, Fluo-8 calcium fluorescence; normalized: DMSO 0%, oxytocin 100%; activation, % at 3 µM;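 active = activation above the mean of all tested compounds plus 3 SD, cutoff set per screening run, cut at about 20% in these data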;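 note: peak over basal fluorescence ratio from a 100 s FLIPR kinetic read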
OXTR agonist cf – confirmation of human oxytocin receptor agonists; shares compounds with OXTR agonist; CHO-OTR cells, Fluo-8 calcium fluorescence, agonist; activation, % at 3 µM; 390 compounds, 20% hits; AID 434963;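 active = mean activation above about 20% derived from the earlier single-dose screen, limit read from the data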;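 note: peak over minimum fluorescence ratio per well during a 100 second FLIPR read; 0% = DMSO alone and 100% = oxytocin high control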
V1R ag counter 3x – V1R agonism in triplicate, counter-screen for OXTR agonists; activation, % at 3 µM; shares compounds with OXTR agonist; 390 compounds, 10% hits; CHO-V1R cells, Fluo-8 calcium fluorescence, agonist; AID 434991;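 active = mean activation over triplicate exceeds the hit threshold set in the earlier primary screen, cut at about 20% in these data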;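 note: peak over basal fluorescence ratio within a 100 second read; 0% = DMSO alone and 100% = 3 nM vasopressin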
OXTR pot confirm – confirmation of human oxytocin receptor potentiators; shares compounds with OXTR potentiate; CHO-OTR cells, Fluo-8 calcium fluorescence, potentiation; scaled from low-dose to maximal oxytocin; activation, % at 3 µM; 180 tested, under 10 active; AID 434985;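 active = mean percent activation over triplicates above a cutoff set from solvent-only control plates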;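 note: compounds tested in the presence of an EC15 dose of oxytocin; 0% = EC15 oxytocin with DMSO and 100% = EC100 oxytocin with DMSO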
V1R ag confirm – confirmation of human vasopressin V1a receptor agonists. CHO-V1R cells, Fluo-8 calcium fluorescence, agonist. activation, % at 3 µM. 180 compounds, 20% hits. AID 434964. shares compounds with V1aR counter;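 active = average activation exceeds primary screen hit cutoff, cut at about 21% in these data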;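 note: peak over basal fluorescence ratio during a 100 s FLIPR read; 0% = DMSO only wells and 100% = 3 nM vasopressin wells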
OXTR ag counter – activates oxytocin receptor in V1a agonist counter-screen | activation, % at 3 µM | shares compounds with V1aR counter | 180 compounds, 10% hits | CHO-OTR cells, Fluo-8 calcium fluorescence;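 active = mean activation over three repeats above the cutoff from the earlier oxytocin receptor agonist screen, cut at about 20% in these data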;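 note: peak over minimum fluorescence ratio within a 100 second FLIPR read; 0% = DMSO only wells and 100% = oxytocin high control wells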
* hit, by the source's call; nt = not tested or not shown.

SMILES	TRPML3 agonist	V1aR counter	TRPN1 ag	OXTR potentiate	OXTR agonist	V1R ag confirm	OXTR ag counter	others
CCOc1ccc(-n2c(O)c(C=NCCN(CC)CC)c(=O)[nH]c2=O)cc1	1.2	0.4	-1.4	13.2*	2.9	nt	nt	OXTR pot confirm=-6.5
Nc1ccccc1Cl	nt	-0.2	nt	-1.6	2.0	nt	nt
C=CCn1c(O)c(C(CC)=Nc2cccc(C(=O)O)c2)c(=O)[nH]c1=O	0.4	22.1*	1.0	-6.0	1.1	-0.1	-0.6
CN(C)C(=O)Oc1ccc2c(c1)O/C(=C\c1cccc([N+](=O)[O-])c1)C2=O	nt	1.2	nt	-2.4	0.1	nt	nt
COc1ccc(CN2C(=O)NC(=O)/C(=C/c3ccoc3)C2=O)cc1	11.3	33.4*	18.0	-22.3	16.9	0.7	0.9
COc1ccc(CN2C(=O)NC(=O)/C(=C/c3cc(OC)c(OC)c(OC)c3)C2=O)cc1	0.8	-0.2	1.5	-4.6	1.0	nt	nt
Cc1cccc(-n2c(O)c(/C=C/C=Nc3ccccc3)c(=O)[nH]c2=O)c1	7.4	11.8	7.1	-7.5	23.3*	nt	nt	OXTR agonist cf=25.6*;V1R ag counter 3x=35.4*
C=C1[C@@H](OC(C)=O)[C@]23C[C@@H]1[C@@H](OC(C)=O)CC2[C@]12C4C[C@H]3[C@H]1N(CC)C[C@]4(C)CC[C@@H]2O (stereo partly specified)	nt	0.3	nt	0.6	0.6	nt	nt
